# Screening results: PubChem BioAssay, several laboratories
# This is a sample that favours compounds with a hit; in the whole collection about 2.2% have one here.
# MT stabilize HCS – stabilizes microtubules in HeLa cells. HeLa tubulin immunostaining HCS, 24 h; share of cells brighter than vehicle mean+2SD. % tubulin-high responders, % at 10 µM. hit rate 0.83% among 200,000;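 active means plate Z-score above 3 for both tubulin-high and condensed-nucleus cell shares, with cell loss under 80%, at 10 µM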;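 further: anti alpha tubulin signal scored within the nucleus-defined area of each cell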
# APP 5UTR inh – APP translation inhibition | SH-SY5Y APP 5'UTR-luciferase reporter, luminescence | inhibition, % at 2 µM | hit rate 0.82% among 190,000;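 active means inhibition above a set limit, derived from the sample mean plus 3 SD, cut at about 45% in these data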
# BaF3 parental – parental Ba/F3 viability inhibition as JAK2V617F counter-screen; AID 1486; hit rate 1.1% among 220,000; CellTiter-Glo ATP luminescence; inhibition, % at 5.6 µM;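 active means inhibition above a per-campaign cutoff, the mean inhibition of all tested compounds plus 3 SD, cut at about 27% in these data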;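 further: 0% = DMSO wells and 100% = JAK Inhibitor I control wells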
# bCat nuc transl – modulators of beta-catenin nuclear translocation; nuclear translocation activity, % at 5 µM; HeLa beta-catenin nuclear translocation, immunofluorescence imaging; hit rate 0.3% among 190,000;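 active means nuclear translocation activity above 50% at 5 µM, with a well cell count of 50 or more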;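 further: per-cell ratio of nuclear to cytoplasmic median beta-catenin stain intensity; plate controls were DMSO negative control for no effect and GSK-3 inhibitor IX positive control for full effect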
#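 test system = HeLa cells, endogenous beta-catenin | dosing = single 5 µM dose plus 0.02–20 µM confirmation series | times = compound treatment 24 h, 37°C, 5% CO2 | technique = beta-catenin immunofluorescence imaging with DAPI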
# IEC-6 tox – kills IEC-6 intestinal cells in KLF5 counter-screen. IEC-6 cytotoxicity, luminescence viability. inhibition, % at 5 µM. hit rate 0.78% among 290,000; in the data active means inhibition above about 22%;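 further: 0% = plate median of test compound wells and 100% = cytotoxic reference compound wells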
# Ba/F3 V617F tox – reduce viability of Ba/F3 cells dependent on JAK2V617F; hit rate 1.1% among 220,000; Ba/F3 EpoR-JAK2V617F viability, ATP luminescence; inhibition, % at 5.6 µM;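 active means inhibition above the campaign mean plus 3 SD over all tested compounds, cut at about 24% in these data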;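 further: cytokine-independent growth of Ba/F3 cells driven by EpoR plus mutant JAK2; 0% = DMSO-treated cells and 100% = JAK inhibitor I control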
# Numbers without * were called inactive; x = not tested or not shown.
SMILES,MT stabilize HCS,APP 5UTR inh,BaF3 parental,bCat nuc transl,IEC-6 tox,Ba/F3 V617F tox
CCOC(=O)C1=C(C)C2C3C(=O)N(c4cc(C)ccc4C)C(=O)C3C1(C)C1C(=O)N(c3cc(C)ccc3C)C(=O)C21 (stereo not given),6.7,75.3*,10.1,-0.7,1.9,0.9
CN(CCOC(=O)c1ccccc1)Cc1ccccc1,5.5,0.6,1.4,-1.9,4.4,-2.9
O=C(CCCSc1nc(-c2ccco2)cc(C(F)(F)F)n1)Nc1ccc2c(c1)OCO2,4.6,-11.4,5.9,-1.4,3.1,-1.6
O=C(O)C(Cc1c[nH]c2ccccc12)NS(=O)(=O)c1ccc(Cl)c(C(F)(F)F)c1 (stereo not given),x,x,x,x,3.0,x
COc1ccc(NC(=O)CN(c2ccc([N+](=O)[O-])cc2)S(=O)(=O)c2ccccc2)c(OC)c1,2.1,3.1,5.8,3.6,-5.6,-0.5
CCc1ccc(NC(=O)CCn2nc(C)c(S(=O)(=O)N3CCCCC3)c2C)cc1,x,x,x,x,-3.5,x
COc1cc(/C=N/O)ccc1OCc1ccc(Cl)cc1,3.2,-191.2,3.9,1.9,-1.2,-2.8
O=c1cc(-c2ccccc2)[nH]c2nc3ccccc3n12,44.2*,-116.4,7.8,0.9,13.4,5.4
CC1=Nc2cc(C(=O)NCc3ccco3)ccc2Sc2ccc(C)cc21,3.7,96.3*,80.4*,73.3*,80.0*,83.5*
COc1ccccc1N1CCN(S(=O)(=O)c2cc(Br)cnc2N)CC1,x,x,x,x,-0.2,x
Cc1cc(-c2cccs2)c(C#N)c(=S)[nH]1,x,x,63.3*,2.1,-3.0,19.8
O=C(NNc1ccc(O)cc1)c1ccc(Br)cc1,4.9,-12.2,3.8,2.5,4.9,3.4
COc1cc2c(cc1OC)C(C)N(C(=O)c1c(C)noc1C)CC2 (stereo not given),x,x,-1.6,-1.8,5.5,-0.1
CC[N+](C)(CC)CC(=O)OCC1C(C)C=C(C)CC1C (stereo not given),x,x,34.4*,-0.2,2.1,26.9*
COc1ccc(C(=O)C(CN2CCCC2)c2ccccc2)cc1 (stereo not given),17.0,86.0*,28.7*,9.5,6.7,79.7*
COc1ccc(/C=C2\C(=O)NCC(=O)N2C)cc1,x,x,x,x,2.1,x
Cc1c(C(=O)C(=O)N2c3ccc(F)cc3CCC2C)c2ccccc2n1C (stereo not given),5.6,83.2*,7.1,67.9*,5.5,-2.2
O=c1[nH]c2cc3c(cc2cc1CN(Cc1ccco1)C(=S)NCC1CCCO1)OCCO3 (stereo not given),22.1*,9.3,5.3,18.4,-2.3,-0.4
CCc1ccc(OC(=O)Nc2ccccc2)cc1,x,x,x,x,-0.2,x
CC(C)Cc1ccc(C(C)C(=O)Nc2nccs2)cc1 (stereo not given),1.5,-3.7,2.9,-3.0,-3.1,-3.3
Cc1cc(C(=O)NN=C2C3CC4CC(C3)CC2C4)c2ccccc2n1,1.7,76.2*,2.2,1.4,6.6,-3.0
CC(C)CN(CC(C)C)C(=S)Nc1ccc(Cl)cc1,4.5,4.2,42.6*,-3.9,-1.3,33.2*
O=C1C2C3C=CC(CO)(O3)C2C(=O)N1c1ccccc1-c1ccccc1 (stereo not given),2.0,70.5*,0.2,-2.6,8.2,2.7
CCn1cc(S(=O)(=O)c2ccc(Cl)cc2)c(=O)c2cc(OC)ccc21,x,x,x,x,2.7,x
CC1(C)N=C(N)N=C(N)N1c1ccc(OCCCOc2ccccc2)c(Cl)c1,x,x,101.6*,-1.0,81.8*,97.3*
SMILES,MT stabilize HCS,APP 5UTR inh,BaF3 parental,bCat nuc transl,IEC-6 tox,Ba/F3 V617F tox
O=C(CSc1nnnn1-c1ccc2c(c1)OCO2)NCc1ccccc1,42.4*,-7.3,5.9,x,10.1,-3.6
Clc1ccc2[nH]c3c(c2c1)CCc1cn[nH]c1-3,15.6*,7.0,3.9,13.4,0.9,4.4
C(=C1/CCCC2=C1Nc1ncnn1C2c1ccccc1)/c1ccccc1 (stereo not given),5.5,33.6,54.2*,-1.4,26.4*,54.9*
NC(=O)c1cc(S(=O)(=O)NCCc2ccc(Cl)cc2)cs1,x,x,x,x,-1.6,x
Cc1nn(CC(N)=O)c(=O)c2ccccc12,4.2,-6.6,44.5*,-7.4,-7.5,19.6
O=C(NC1CCCCC1)c1ccc(-c2cccc([N+](=O)[O-])c2)o1,x,x,x,x,0.2,x
CCOc1cc2c(cc1OC)C(NC(=O)c1ccco1)CC2=O (stereo not given),x,x,x,x,-4.2,x
Cn1nc(C(C)(C)C)cc1C(=O)NCc1ccc(N2CCCC2=O)cc1,3.7,-16.1,93.3*,-1.0,10.7,57.8*
CN1CCN(c2nc(-c3ccccc3)nc(-c3ccccc3)c2C#N)CC1,9.8*,3.5,9.0,2.4,-4.2,1.4
Cc1ccccc1OC(C)C(=O)Nc1cccnc1 (stereo not given),x,x,x,x,1.8,x
